Compound activity deposited in PubChem BioAssay by several laboratories.
ZTA DNA inh = blocks Epstein-Barr virus ZTA, an EBNA-1 counter-screen; 0.15% of 320,000 active; ZTA-DNA binding, fluorescence polarization; P03206; inhibition, % at 11 µM; in the data active = inhibition above about 33%
Target sequence (P03206 whole entry, looked up): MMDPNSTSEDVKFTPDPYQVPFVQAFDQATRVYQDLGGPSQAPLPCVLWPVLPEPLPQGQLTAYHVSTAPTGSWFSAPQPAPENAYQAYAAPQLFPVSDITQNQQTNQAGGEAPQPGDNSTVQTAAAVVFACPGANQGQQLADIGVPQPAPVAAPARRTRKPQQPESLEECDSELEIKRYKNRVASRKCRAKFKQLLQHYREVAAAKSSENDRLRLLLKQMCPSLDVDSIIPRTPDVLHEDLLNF
EBNA-1 inh = blocks EBNA-1 binding to DNA | 0.34% of 300,000 active | EBNA-1 DNA binding, fluorescence polarization | AID 1950 | inhibition, % at 14.8 µM; in the data active = inhibition above about 28%
core dimer inh = HCV core protein dimerization inhibition | 0.33% of 300,000 active | AID 1899 | TR-FRET GST/Flag-core106 dimerization, 1536-well | inhibition, % at 5 µM;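 active = inhibition above the mean of all tested compounds plus 3 SD, set per screening campaign, cut at about 45% in these data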
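test system = GST/Flag-tagged HCV core106 proteins | probe or stimulus = Eu donor and XL665 acceptor anti-tag antibodies | times = compound-protein-antibody incubation 4 h at 22.5 °C | signal = TR-FRET, excitation 340 nm, emission 617 and 671 nm | measure = percent inhibition of core106 dimerization signal | controls = wells lacking GST-core106 and wells with excess unlabelled core106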
GPR7 antagonist = blocks human GPR7 receptor signaling. GPR7-expressing cells, fluorescence antagonist assay. AID 1861. 1.1% of 290,000 active. inhibition, % at 4.4 µM; in the data active = inhibition above about 16%, passing the limit was not always enough;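 note: cells stimulated with the agonist NPW; 0% = agonist with vehicle and 100% = vehicle without agonist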
NS3 helicase inh = HCV NS3 helicase inhibition; NS3 helicase DNA unwinding, Cy5 molecular beacon fluorescence; inhibition, % at 10.9 µM; 0.56% of 290,000 active; AID 1800;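 active = inhibition above the mean of all tested compounds plus 3 SD, set per campaign, cut at about 35% in these data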;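 note: 0% = DMSO wells and 100% = thioflavine S control wells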
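Measured by: Cy5 fluorescence, 0 and 60 min reads / Assay system: NS3 helicase fragment of HCV / Control set: low DMSO, high thioflavine S at 110 µM / Times: 1 h reaction at 25 °C, ATP-initiated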
EBV gp42 block = blocks Epstein-Barr virus glycoprotein 42 binding; Q1HVG2; Fluorescence polarization binding assay, mP read-out; inhibition, % (tested at 21.74 µM); 0.42% of 220,000 active; AID 1085; in the data active = inhibition above about 50%
Target sequence (Q1HVG2 whole entry, looked up): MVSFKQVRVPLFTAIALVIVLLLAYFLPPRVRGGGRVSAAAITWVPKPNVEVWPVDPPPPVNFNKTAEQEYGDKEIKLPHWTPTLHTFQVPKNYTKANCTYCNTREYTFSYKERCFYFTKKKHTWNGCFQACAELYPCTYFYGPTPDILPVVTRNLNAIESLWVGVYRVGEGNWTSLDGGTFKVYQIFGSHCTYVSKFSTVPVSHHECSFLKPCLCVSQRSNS
GPR7 antag conf = confirmation of human GPR7 antagonists | shares compounds with GPR7 antagonist | GPR7-expressing cells, calcium fluorescence antagonist mode | inhibition, % at 4.4 µM | 52% of 2,400 active | AID 1952; in the data active = inhibition above about 24%;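 note: stimulated with the GPR7 agonist NPW; 0% = agonist plus vehicle and 100% = vehicle alone without agonist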
MCHR1 antagonist = MCHR1 (human) antagonism in GPR7 counter-screen | shares compounds with GPR7 antagonist | MCHR1-expressing cells, fluorescence antagonist assay | inhibition, % at 4.4 µM | 62% of 2,400 active | AID 2148; in the data active = inhibition above about 22%;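 note: 0% = vehicle with agonist and 100% = vehicle without agonist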
The depositor's hits bear a star; / = not tested or not shown. Hits are enriched below; roughly 2.3% of the tested compounds scored in any of these assays.

SMILES	ZTA DNA inh	EBNA-1 inh	core dimer inh	GPR7 antagonist	NS3 helicase inh	EBV gp42 block	GPR7 antag conf	MCHR1 antagonist
Cc1ccc(OCCSc2nnc(C)c(=O)n2N)cc1	-4	-4	4	-17	-9	-19	/	/
Cc1cc(=O)[nH]c2c(C)cc(S(=O)(=O)Nc3ccc(O)cc3)cc12	-6	-2	-1	-4	1	/	/	/
Cc1ccc(C(=O)N/N=C/c2ccc(-c3cccc(Cl)c3)o2)cn1	-6	-8	-3	-12	7	-9	/	/
O=C(NC(=S)Nc1ccc(Cl)c(C(=O)O)c1)c1ccco1	13	11	10	-22	-2	/	/	/
O=C(N/N=C/c1cc([N+](=O)[O-])ccc1O)c1ccc(COc2ccc3c(c2)CCC3)o1	/	/	/	-11	-17	/	/	/
NS(=O)(=O)c1ccc(NC(=S)NCc2cccc(Cl)c2)cc1	6	-4	2	28*	-5	-8	3	41*
Cc1ccc(Cn2ncc(Cl)c(Cl)c2=O)cc1	2	-4	-34	-9	12	5	/	/
COc1ccc(Cn2nnnc2CN2CCC(c3nc4ccccc4s3)CC2)cc1	-9	-10	3	29*	6	15	36*	64*
COc1ccc(NC(=O)Nc2cccc([N+](=O)[O-])c2)cc1Cl	0	1	2	35*	-14	-14	38*	59*
N#C/C(=C\c1ccccc1)C(=O)NCc1ccc(F)cc1	24	6	3	22*	-7	/	43*	47*
CC(=O)N1c2ccc(S(=O)(=O)N3CCC(C(=O)Nc4cccc(Cl)c4)CC3)cc2CC1C (centres undefined)	-5	-11	6	31*	-16	/	21	47*
CSc1sccc1/C=N/O	14	3	-4	6	6	-8	/	/
COc1cc(-c2noc(C)c2/C=C/c2cccc([N+](=O)[O-])c2)cc(OC)c1OC	1	0	0	35*	1	/	46*	65*
CC(C)c1ccc(N(CC(=O)NCC2CCCO2)C(=O)Cn2nnc(-c3cccs3)n2)cc1 (centres undefined)	-2	-4	1	-13	2	-7	/	/
O=C(N/C(=C\c1cccc([N+](=O)[O-])c1)C(=O)N1CCOCC1)c1ccc([N+](=O)[O-])cc1	9	0	0	23*	15	-19	1	-2
COc1ccc(NC(=O)/C(Cl)=C(/Cl)S(=O)Cc2ccc(Cl)cc2)cn1 (centres undefined)	/	/	/	30*	-12	-24	80*	93*
CCOC(=O)c1cc(C(=O)NC(C)c2ccccc2)c(C)[nH]c1=O (centres undefined)	-4	9	0	3	-5	2	/	/
O=C(CCCc1cccs1)N1CCN(S(=O)(=O)c2ccccc2Br)CC1	4	1	12	29*	-15	-9	11	25*
CC(C)NC(=O)c1ccc(N(Cc2ccc(Cl)cc2)S(C)(=O)=O)cc1	-8	-12	4	-1	2	/	/	/
CCC(C)(C(=O)NC1CCCCC1)N(Cc1cccs1)C(=O)Cc1cccs1 (centres undefined)	20	8	8	36*	5	-1	34*	37*
O=C(CN1C(=O)S/C(=C\c2ccccc2)C1=O)NNC(=O)c1ccccc1O	-1	-2	1	-7	11	2	/	/
Cc1cccc(C2c3[nH]c4ccccc4c3CCN2Cc2cccn2-c2ncccn2)c1 (centres undefined)	-17	-2	-5	7	-36	7	/	/
COc1cccc(OCc2cc(C(=O)NCc3cnc4ccccn34)no2)c1	2	-8	-6	30*	-6	/	33*	48*
O=S(=O)(c1cnc(Cl)c(Cl)c1)N1CCCc2ccccc21	-3	5	2	30*	5	2	61*	52*
Cc1ccc2nc(-c3ccc(NC(=O)COC(=O)c4ccco4)cc3)sc2c1	19	21	-15	-6	0	-24	/	/
SMILES	ZTA DNA inh	EBNA-1 inh	core dimer inh	GPR7 antagonist	NS3 helicase inh	EBV gp42 block	GPR7 antag conf	MCHR1 antagonist
CCC(=O)N/C(=N/c1nc(C)cc(C)n1)Nc1ccc(OC)cc1	5	14	-1	35*	2	-3	-4	17
Cn1c(=NC(=O)c2ccccc2[N+](=O)[O-])sc2cccc(F)c21	6	-3	3	-1	-6	-24	/	/
N#CCCN=C(NS(=O)(=O)c1ccccc1)c1ccccc1	-1	-10	-20	-13	34	/	/	/
COc1ccccc1Cn1c(CCCO)nc2ccccc21	13	4	-2	10	-5	-7	-1	-1
CCCCN(C(=N)N1CCCCC1)c1nc(C)c([N+](=O)[O-])c(=O)[nH]1	2	-6	-1	-11	3	-2	/	/
CCC(C)C(NC(=O)C(C)NC(=O)CNC(=O)OC(C)(C)C)C(N)=O (centres undefined)	1	-12	0	3	6	-5	/	/
COc1cc(-c2noc(C)c2-c2ccc(N(C)C)nc2)cc(OC)c1OC	6	3	0	60*	7	/	69*	67*
Clc1ccc(CN2C3=NCCCN3c3ccccc32)cc1Cl	2	6	-1	24*	-28	-2	26*	27*
CC(C)c1ccccc1NC(=O)Cn1c(-c2ccccc2Cl)nc2ccccc21	3	0	-6	23*	1	-3	16	16
Cc1noc(/C=C/N(C)C)c1S(=O)(=O)N1CCCC(C(=O)N2CCCCC2)C1 (centres undefined)	5	-4	-5	27*	-13	-19	-5	4
CC1CCc2c(C(=O)Nc3ccc(N4CCOCC4)cc3)csc2C1 (centres undefined)	-21	-9	0	-4	28	-3	/	/
Cn1cccc1/C=C1\SC(=S)N(NC(=O)c2ccccc2Cl)C1=O	13	3	-7	0	0	-173	/	/
COC(=O)c1cc(Nc2cc(C)c3c(O)cccc3n2)cc(C(=O)OC)c1	-10	-13	10	-19	-24	-7	/	/
O=C(Nc1ccc(F)cc1)c1cccc(N2C(=O)C3C4C=CC(C5CC45)C3C2=O)c1 (centres undefined)	-4	-4	-2	26*	-14	/	24*	45*
O=C(Nc1ccc(C(F)(F)F)cc1)N1CCN(c2ccnc3cc(Cl)ccc23)CC1	7	-2	1	-20	-57	-6	/	/
c1cncc(CNc2nc(-c3cccnc3)nc3ccccc23)c1	-9	-13	1	-3	10	/	/	/
O=c1c2ccccc2nc2ccc(NCc3cccs3)nn12	14	0	10	-9	0	2	/	/
